Screening results as filed in PubChem.
Sampled rows, rich in hits. Any-hit rate of the full collection: about 5.8%.
Pf Dd2 growth – inhibitors of Plasmodium falciparum Dd2 growth. P. falciparum Dd2 growth, SYBR Green, 72 h; stronger effect = lower value. activity change, % at 10 µM. 94,000 tested, 2.3% active; in the data active means activity change below about -80%; inconclusive means no clear call, values can overlap the other calls
T cruzi growth-1 – T. cruzi proliferation inhibition | T. cruzi beta-gal in NIH3T3, GalScreen luminescence, 90 h | inhibition, % at 8.34 µM | 77,000 tested, 5.9% active;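 active means mean inhibition above about 93%, with at least 55% of replicates each passing it, limit read from the data, passing the limit was not always enough; inconclusive means only one of those two conditions holds; inactive means neither condition holds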
IDH1 mut inh – inhibitors of human IDH1 R132H | 70,000 tested, 0.18% active | IDH1 R132H reductase, diaphorase/resazurin fluorescence, 60 min | inhibition, % at 10 µM | AID 624101; in the data active means inhibition above about 34%; inconclusive means no clear call, values can overlap the other calls; inactive means below about 11%;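 further: 0% = DMSO and 100% = no enzyme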
Target sequence (O75874 whole entry R132H): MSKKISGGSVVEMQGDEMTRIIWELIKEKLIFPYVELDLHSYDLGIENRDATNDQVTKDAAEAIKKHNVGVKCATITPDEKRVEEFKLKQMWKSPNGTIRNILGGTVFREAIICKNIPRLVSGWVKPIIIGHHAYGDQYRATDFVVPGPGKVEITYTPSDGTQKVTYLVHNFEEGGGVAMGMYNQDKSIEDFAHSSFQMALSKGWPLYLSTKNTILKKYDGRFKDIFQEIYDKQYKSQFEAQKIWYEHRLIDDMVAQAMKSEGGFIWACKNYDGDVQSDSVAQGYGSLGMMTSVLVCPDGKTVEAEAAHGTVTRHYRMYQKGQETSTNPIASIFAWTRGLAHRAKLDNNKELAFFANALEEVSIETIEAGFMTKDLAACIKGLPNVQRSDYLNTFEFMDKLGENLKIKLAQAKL
KDM4C inh – blocks human GASC-1 (KDM4C) demethylase activity | GST-KDM4C 2-372, H3K9me3 peptide, LANCE TR-FRET | inhibition, % at 12.5 µM | 96,000 tested, 0.15% active | AID 720574;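 active means mean replicate inhibition above about 25%, with at least 55% of replicates also reaching it, limit read from the data, passing the limit was not always enough; inconclusive means only one of those two conditions met; inactive means neither condition met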
Target sequence (Q9H3R0 2-372 limits assumed): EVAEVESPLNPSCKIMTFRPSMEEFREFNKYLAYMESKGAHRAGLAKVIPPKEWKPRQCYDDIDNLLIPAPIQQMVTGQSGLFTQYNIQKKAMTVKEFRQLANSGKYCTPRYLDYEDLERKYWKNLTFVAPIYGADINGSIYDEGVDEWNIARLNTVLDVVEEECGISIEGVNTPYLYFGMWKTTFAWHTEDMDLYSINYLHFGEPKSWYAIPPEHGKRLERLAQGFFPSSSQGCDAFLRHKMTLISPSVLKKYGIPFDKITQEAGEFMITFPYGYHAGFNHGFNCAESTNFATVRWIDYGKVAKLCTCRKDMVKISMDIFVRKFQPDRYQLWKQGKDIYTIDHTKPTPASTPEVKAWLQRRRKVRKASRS
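Test system – GST-tagged GASC-1 (JMJD2C) catalytic fragment, aa 2-372 · Medium – HEPES buffer, pH 7.5, plus ascorbate · Reagent – H3K9me3 peptide with Fe(II)/2OG · Compound – one test concentration per compound · Timing – 30 min reaction, 60 min detection, RT · Technique – TR-FRET with Eu antibody and ULight streptavidin, EDTA stop · Read-out basis – inhibition from TR-FRET ratio decrease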
T cruzi growth-2 – Trypanosoma cruzi proliferation inhibition. inhibition, % at 8.35 µM. T. cruzi beta-gal in NIH3T3, GalScreen luminescence, 90 h. 5,600 tested, 72% active. AID 651739. shares compounds with T cruzi growth-1;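 active means mean replicate inhibition above about 95% and at least 55% of replicates individually reaching it, limit read from the data; inconclusive means only one of the two criteria is met; inactive means neither criterion is met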
T cruzi growth-3 – blocks T. cruzi growth in NIH3T3 host cells; shares compounds with T cruzi growth-1; T. cruzi beta-gal in NIH3T3, GalScreen luminescence, 90 h; inhibition, % at 2.09 µM; 5,600 tested, 21% active; AID 651740;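 active means mean inhibition above about 95%, with at least 55% of replicates also reaching it, limit read from the data; inconclusive means meets just one of the two conditions; inactive means meets neither condition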;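 further: plate controls were neutral control median for no effect and positive control median for full effect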
3T3 cytotox – NIH/3T3 (mouse) viability loss; shares compounds with T cruzi growth-1; NIH/3T3 viability, CellTiter-Glo ATP luminescence, 90 h; cytotoxicity (signal decrease), % at 8.35 µM; 5,600 tested, 14% active;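 active means mean signal decrease across replicates above about 35% based on untreated-well scatter, with enough replicates individually passing, limit read from the data; inconclusive means no rule stated though some were filed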;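 further: 0% = median of neutral control wells and 100% = median of positive control wells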
NIH3T3 tox 2 – cytotoxicity in mouse NIH/3T3 fibroblasts; shares compounds with T cruzi growth-1; NIH/3T3 viability, CellTiter-Glo ATP luminescence, 90 h; inhibition, % at 24.9 µM; 5,600 tested, 56% active; AID 651744;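 active means mean loss of cell viability signal at or above a set limit, and enough replicates individually reaching it; inconclusive means meets only the mean limit or only the replicate share; inactive means meets neither condition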;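 further: 0% = median of neutral control wells and 100% = median of positive control wells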
Starred values were filed as active, the others as inactive; ? = inconclusive; . = not tested or not shown; + = active, no number.

SMILES	Pf Dd2 growth	T cruzi growth-1	IDH1 mut inh	KDM4C inh	T cruzi growth-2	T cruzi growth-3	3T3 cytotox	NIH3T3 tox 2
COc1ccccc1-c1ccc([C@@H]2[C@@H](C#N)N(C(=O)C3CC3)[C@H]2CO)cc1	7.7	103.8*	.	-1.6	41.9	41.0	5.5	20.9
C[C@H]1CCCCO[C@H](CN(C)S(=O)(=O)c2ccccc2)[C@@H](C)CN([C@@H](C)CO)C(=O)c2cc(NS(=O)(=O)c3ccc(Cl)cc3)ccc2O1	-52.1	113.8*	.	-4.5	103.2*	94.1	-11.9	-7.3
CC(C)CC#Cc1cnc2c(c1)C(=O)N([C@H](C)CO)C[C@H](C)[C@H](CN(C)S(=O)(=O)c1cccs1)O2	-35.5	40.9	1.0	-4.0	.	.	.	.
COc1ccccc1C#Cc1ccc2c(c1)O[C@H](CN(C)Cc1ccncc1)[C@@H](C)CN([C@@H](C)CO)S2(=O)=O	-77.0	127.5*	-0.5	0.8	92.6	98.3*	73.9*	104.0*
C[C@H]1CN([C@@H](C)CO)C(=O)c2ccccc2-c2ccccc2CO[C@H]1CN(C)Cc1ccc(Cl)c(Cl)c1	-76.4	.	.	-0.6	.	.	.	.
N#C[C@H]1[C@H](c2ccc(C3=CCCC3)cc2)[C@H](CO)N1C(=O)C1CCC1	15.7	?	.	0.9	96.3*	23.8	-6.4	17.9
COc1ccc(S(=O)(=O)Nc2ccc3c(c2)CC(=O)N([C@@H](C)CO)C[C@@H](C)[C@@H](CN(C)Cc2ccc4c(c2)OCO4)O3)cc1	-40.2	52.2	0.5	-0.8	.	.	.	.
C[C@H](CO)N1C[C@H](C)[C@H](CN(C)S(=O)(=O)c2cccs2)Oc2ncc(-c3cccc(C(F)(F)F)c3)cc2C1=O	-0.6	106.3*	9.8	0.3	102.6*	45.2	29.8	26.7*
O=C(c1ccc(F)cc1)N1CCCCN2[C@@H](CO)[C@@H](c3ccc(C#CC4(O)CCCC4)cc3)[C@@H]2C1	2.5	?	.	0.2	80.4	3.6	-3.9	5.4
O=S(=O)(Cc1ccccc1)N1CCCCN2[C@H](CO)[C@H](c3ccc(-c4ccncc4)cc3)[C@@H]2C1	-2.5	-70.2	.	-0.6	.	.	.	.
CCCNC(=O)N1[C@@H](CO)[C@H](c2ccccc2)[C@@H]1CNC(=O)c1ccccc1	-1.4	?	.	-1.9	23.1	-15.3	0.0	-3.8
COc1ccc(NC(=O)Nc2ccc3c(c2)C(=O)N([C@H](C)CO)C[C@H](C)[C@@H](CN(C)S(=O)(=O)c2ccc(F)cc2)OCCCC[C@H](C)O3)cc1	-49.4	113.1*	0.6	16.8	109.7*	38.6	15.3	2.3
COc1ccc(NC(=O)Nc2ccc3c(c2)[C@H]2C[C@@H](CC(=O)NCCc4ccccc4)O[C@@H](CO)[C@H]2O3)cc1	-36.7	156.6*	-0.4	-1.6	111.8*	97.7*	-9.7	-3.0
COc1ccccc1CN1C[C@@H](C)[C@@H](OC)CN(C)C(=O)c2ccc(NC(C)=O)cc2OC[C@@H]1C	-24.2	21.6	0.0	3.0	.	.	.	.
O=C(O)[C@@H]1[C@@H](CO)[C@@H]2Cn3c(ccc(/C=C/c4ccccc4)c3=O)[C@@H]2N1Cc1ccc2c(c1)OCO2	.	101.6*	.	1.7	49.8	0.2	16.7	100.8*
C[C@@H]1CN([C@H](C)CO)C(=O)c2cc(NC(=O)Cc3ccccc3)ccc2O[C@@H](C)CCCCO[C@@H]1CN(C)Cc1ccc2c(c1)OCO2	-71.9	99.8*	.	0.7	104.8*	36.9	25.0	102.3*
CCCC#Cc1ccc([C@H]2[C@@H](C#N)N(C(=O)C3CC3)[C@@H]2CO)cc1	-26.1	?	.	-1.2	102.7*	86.4	-28.8	15.4
C[C@H](CO)N1C[C@H](C)[C@@H](CN(C)Cc2ccccc2F)Oc2ncc(/C=C/c3ccccc3)cc2C1=O	-45.3	120.3*	-0.3	-0.3	108.0*	86.6	-22.2	104.5*
C[C@H]1CN([C@@H](C)CO)S(=O)(=O)c2ccc(C3=CCCC3)cc2O[C@@H]1CN(C)Cc1ccncc1	-23.0	117.4*	.	-0.5	98.2*	?	45.0*	96.9*
COc1ccc(CN(C)C[C@@H]2OCCCC[C@H](C)Oc3ccc(NS(=O)(=O)c4ccc(OC)cc4)cc3C(=O)N([C@@H](C)CO)C[C@H]2C)cc1	-50.2	.	1.7	-1.4	.	.	.	.
N#C[C@@H]1[C@@H](c2ccc(C#Cc3cccc(F)c3)cc2)[C@H](CO)N1C(=O)C1CCC1	-35.8	99.2*	.	-0.9	104.0*	105.2*	14.2	-2.6
C[C@@H]1CCCCO[C@@H](CN(C)C(=O)Nc2cccc3ccccc23)[C@@H](C)CN([C@@H](C)CO)C(=O)c2cc(N(C)C)ccc2O1	-75.8	56.7	-0.1	-1.9	.	.	.	.
COc1ccccc1C#Cc1ccc2c(c1)O[C@H](CN(C)Cc1cncnc1)[C@@H](C)CN([C@H](C)CO)S2(=O)=O	-45.0	92.0	.	0.5	.	.	.	.
COc1ccc(S(=O)(=O)Nc2ccc3c(c2)CC(=O)N([C@@H](C)CO)C[C@@H](C)[C@H](CN(C)Cc2ccc4c(c2)OCO4)O3)cc1	-22.6	113.3*	-0.1	0.0	108.8*	85.4	18.7	23.2
CCCNC(=O)C[C@H]1C[C@H]2c3cc(NC(=O)CC4CC4)ccc3O[C@H]2[C@@H](CO)O1	29.4	2.6	-0.4	-3.7	.	.	.	.
SMILES	Pf Dd2 growth	T cruzi growth-1	IDH1 mut inh	KDM4C inh	T cruzi growth-2	T cruzi growth-3	3T3 cytotox	NIH3T3 tox 2
C[C@@H]1CN([C@@H](C)CO)C(=O)c2c(c3ccccc3n2C)-c2ccccc2CO[C@@H]1CN(C)S(=O)(=O)c1cn(C)cn1	0.9	?	-2.9	-0.6	7.5	-50.4	1.0	31.0*
Cc1noc(C)c1NC(=O)N(C)C[C@@H]1Oc2c(NC(=O)Nc3ccc(F)cc3)cccc2C(=O)N([C@@H](C)CO)C[C@@H]1C	11.6	5.2	.	-1.1	.	.	.	.
COCC#Cc1ccc2c(c1)O[C@@H](CN(C)Cc1ccccc1)[C@H](C)CN([C@H](C)CO)S2(=O)=O	-70.1	108.5*	-1.2	-3.7	92.9	44.6	53.2*	105.5*
CN1C(=O)c2cc(NC(=O)c3ccc(F)c(F)c3)ccc2OC[C@@H]2O[C@H](CC(=O)N[C@@H]3CCN(Cc4ccccc4)C3)CC[C@H]21	.	105.8*	.	-0.3	113.8*	50.1	-14.0	-9.7
C[C@H]1CN([C@@H](C)CO)C(=O)c2cccc(NC(=O)Nc3ccccc3)c2O[C@@H]1CN(C)Cc1ccc(Cl)c(Cl)c1	-28.2	10.9	-1.8	0.1	.	.	.	.
O=C(O)[C@H]1[C@H](CO)[C@H]2Cn3c(ccc(/C=C/c4ccccc4)c3=O)[C@H]2N1C(=O)c1cnccn1	.	7.1	.	-2.8	.	.	.	.
CC=Cc1ccc2n(c1=O)C[C@H]1[C@H](CO)[C@@H](C(=O)NCC(F)(F)F)[C@@H]2N1C(=O)C1CC1 (mixture of isomers)	10.3	-1.8	.	3.7	.	.	.	.
